Source: ChEMBL document CHEMBL3227991, “5-Iminodaunorubicin. Reduced cardiotoxic properties in an antitumor anthracycline” (J Med Chem, 1979)

Legend:
B16 [1] = assay: Antitumor activity against mouse B16 cells allografted in mouse assessed as increase in survival time at 6.25 mg/kg administered as qd for 1 to 9 days relative to control; type: functional
Summary of the method: (§1)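 Transplanted P388 leukemia or B16 melanoma in mice, dosed on a schedule of nine daily doses (qd 1-9). Efficacy was the increase in survival time of treated versus control animals (% T/C), from single tests.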

P388 [2] = assay: Antitumor activity against mouse P388 cells allografted in mouse assessed as increase in survival time at 6.25 mg/kg administered as qd for 1 to 9 days relative to control; type: functional; summary of the method: as §1
Salmonella typhimurium [3] = assay: Genotoxicity in Salmonella typhimurium TA98 assessed as number of revertants by Ames test in presence of microsomal activation; type: toxicity, organism-based; details: salmonella enterica subsp. enterica serovar typhimurium
Summary of the method: (§2)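 Ames reversion in S. typhimurium TA98, run with and without microsomal activation; doses up to a maximum of 32 μg/plate; four determinations; mutagenicity given as revertants/nmol.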

P388 [4] = assay: Antitumor activity against mouse P388 cells allografted in mouse assessed as increase in survival time at 24 mg/kg, ip administered as single dose on day 5, 9 and 13 relative to control; type: functional; details: route intraperitoneal
Summary of the method: (§3)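 Mice received ip P388 leukemia cells on day 0. Disease was left to progress and ip dosing was delayed to days 5, 9 and 13. Survival time of treated relative to control mice was expressed as % T/C, with ≥125 defined as active. Values are means of repeated tests (27 for reference agents, duplicate for others).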

P388 [5] = assay: Antitumor activity against mouse P388 cells allografted in mouse assessed as increase in survival time at 3 mg/kg, ip administered as single dose on day 5, 9 and 13 relative to control; type: functional; details: route intraperitoneal; summary of the method: as §3
Rattus norvegicus = species: Rattus norvegicus; assay: Cardiotoxicity in rat assessed as minimum cumulative drug dose causing electrocardiographic changes; type: toxicity, organism-based; details: in vivo
Summary of the method: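 Zbinden cardiotoxicity test in rats; endpoint is the minimum cumulative dose producing significant electrocardiographic changes, expressed in mg/kg.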

P388 [6] = assay: Antitumor activity against mouse P388 cells allografted in mouse assessed as increase in survival time at 6 mg/kg, ip administered as single dose on day 5, 9 and 13 relative to control; type: functional; details: route intraperitoneal; summary of the method: as §3
P388 [7] = assay: Antitumor activity against mouse P388 cells allografted in mouse assessed as increase in survival time at 12 mg/kg, ip administered as single dose on day 5, 9 and 13 relative to control; type: functional; details: route intraperitoneal; summary of the method: as §3
Salmonella typhimurium [8] = assay: Genotoxicity in Salmonella typhimurium TA98 assessed as number of revertants by Ames test in absence of microsomal activation; type: toxicity, organism-based; details: salmonella enterica subsp. enterica serovar typhimurium; summary of the method: as §2
Salmonella typhimurium [9] = assay: Genotoxicity in Salmonella typhimurium TA98 assessed as number of revertants by Ames test; type: toxicity, organism-based; details: salmonella enterica subsp. enterica serovar typhimurium; summary of the method: as §2
P388 [10] = assay: Antitumor activity against mouse P388 cells allografted in mouse assessed as increase in survival time at 1 mg/kg, ip administered as qd for 1 to 9 days relative to control; type: functional; details: route intraperitoneal
L1210 [11] = assay: Inhibition of RNA synthesis in mouse L1210 cells; type: functional; details: read-out: ED50 (the source's name)
Salmonella typhimurium [12] = assay: Genotoxicity in Salmonella typhimurium TA98 at 32 ug/plate by Ames test; type: toxicity, organism-based; details: salmonella enterica subsp. enterica serovar typhimurium; summary of the method: as §2
L1210 [13] = assay: Inhibition of DNA synthesis in mouse L1210 cells; type: functional; details: read-out: ED50 (the source's name)
B16 [14] = assay: Antitumor activity against mouse B16 cells allografted in mouse assessed as increase in survival time at 2 mg/kg, ip administered as qd for 1 to 9 days relative to control; type: functional; details: route intraperitoneal
Summary of the method: (§4)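 B16 melanoma in mice. Treatment was given as nine daily doses, as a single dose on day 1, or as a single dose delayed to day 5. Activity was taken as the increase in survival time of treated versus control animals (% T/C).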

B16 [15] = assay: Antitumor activity against mouse B16 cells allografted in mouse assessed as increase in survival time at 6.25 mg/kg, ip administered as single dose on day 1 relative to control; type: functional; details: route intraperitoneal; summary of the method: as §4
P388 [16] = assay: Antitumor activity against mouse P388 cells allografted in mouse assessed as increase in survival time at 2 mg/kg, ip administered as qd for 1 to 9 days relative to control; type: functional; details: route intraperitoneal
Salmonella typhimurium [17] = assay: Genotoxicity in Salmonella typhimurium TA100 by Ames test; type: toxicity, organism-based; details: salmonella enterica subsp. enterica serovar typhimurium
Calf thymus DNA = assay: Binding affinity to calf thymus DNA assessed as change in melting temperature; type: nucleic-acid assay; details: Bos taurus
Summary of the method: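 Thermal denaturation of isolated helical DNA in 0.010 M phosphate buffer, pH 7.0, with 10⁻⁵ M EDTA and 5% Me₂SO to solubilize compounds; read-out is the increase in melting temperature (ΔTm, °C).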

P388 [18] = assay: Antitumor activity against mouse P388 cells allografted in mouse assessed as increase in survival time at 1.5 mg/kg, ip administered as single dose on day 5, 9 and 13 relative to control; type: functional; details: route intraperitoneal; summary of the method: as §3
B16 [19] = assay: Antitumor activity against mouse B16 cells allografted in mouse assessed as increase in survival time at 12.5 mg/kg, ip administered as single dose on day 5 relative to control; type: functional; details: route intraperitoneal; summary of the method: as §4
P388 [20] = assay: Antitumor activity against mouse P388 cells allografted in mouse assessed as increase in survival time at 4 mg/kg, ip administered as qd for 1 to 9 days relative to control; type: functional; details: route intraperitoneal
P388 [21] = assay: Antitumor activity against mouse P388 cells allografted in mouse assessed as increase in survival time at 0.5 mg/kg, ip administered as qd for 1 to 9 days relative to control; type: functional; details: route intraperitoneal
P388 [22] = assay: Antitumor activity against mouse P388 cells allografted in mouse assessed as increase in survival time at 2 mg/kg, ip administered as single dose on day 5, 9 and 13 relative to control; type: functional; details: route intraperitoneal; summary of the method: as §3
P388 [23] = assay: Antitumor activity against mouse P388 cells allografted in mouse assessed as increase in survival time at 0.2 mg/kg, ip administered as qd for 1 to 9 days relative to control; type: functional; details: route intraperitoneal
Salmonella typhimurium [24] = assay: Genotoxicity in Salmonella typhimurium 8907 assessed as number of revertants by Ames test in presence of S9 fraction; type: toxicity, organism-based; details: salmonella enterica subsp. enterica serovar typhimurium
P388 [25] = assay: Antitumor activity against mouse P388 cells allografted in mouse assessed as increase in survival time at 4 mg/kg, ip administered as single dose for every 4 days up to 13 days relative to control; type: functional; details: route intraperitoneal; summary of the method: as §3
P388 [26] = assay: Antitumor activity against mouse P388 cells allografted in mouse assessed as increase in survival time at 0.78 mg/kg, ip administered as qd for 1 to 9 days relative to control; type: functional; details: route intraperitoneal
P388 [27] = assay: Antitumor activity against mouse P388 cells allografted in mouse assessed as increase in survival time at 8 mg/kg, ip administered as single dose on day 5, 9 and 13 relative to control; type: functional; details: route intraperitoneal; summary of the method: as §3
P388 [28] = assay: Antitumor activity against mouse P388 cells allografted in mouse assessed as increase in survival time at 1.56 mg/kg, ip administered as qd for 1 to 9 days relative to control; type: functional; details: route intraperitoneal
P388 [29] = assay: Antitumor activity against mouse P388 cells allografted in mouse assessed as increase in survival time at 0.39 mg/kg, ip administered as qd for 1 to 9 days relative to control; type: functional; details: route intraperitoneal
P388 [30] = assay: Antitumor activity against mouse P388 cells allografted in mouse assessed as increase in survival time at 16 mg/kg, ip administered as single dose on day 5, 9 and 13 relative to control; type: functional; details: route intraperitoneal; summary of the method: as §3
Salmonella typhimurium [31] = assay: Genotoxicity in Salmonella typhimurium 908 assessed as number of revertants by Ames test; type: toxicity, organism-based; details: salmonella enterica subsp. enterica serovar typhimurium
Salmonella typhimurium [32] = assay: Genotoxicity in Salmonella typhimurium TA98 at >8 ug/plate by Ames test; type: toxicity, organism-based; details: salmonella enterica subsp. enterica serovar typhimurium
Salmonella typhimurium [33] = assay: Genotoxicity in Salmonella typhimurium TA100 assessed as number of revertants by Ames test; type: toxicity, organism-based; details: salmonella enterica subsp. enterica serovar typhimurium

| Structure (SMILES) | MTC (Rattus norvegicus) | Activity (Salmonella typhimurium [9]) | EC50 (L1210 [11]) | EC50 (L1210 [13]) | ΔTm (Calf thymus DNA) | T/C (P388 [22]) | T/C (P388 [23]) | T/C (P388 [25]) | T/C (P388 [26]) | T/C (P388 [27]) | T/C (P388 [28]) | T/C (P388 [29]) | T/C (P388 [30]) | other results |
| --- | --- | --- | --- | --- | --- | --- | --- | --- | --- | --- | --- | --- | --- | --- |
| COc1cccc2c1C(=O)c1c(O)c3c(c(O)c1C2=O)C[C@@](O)(C(N)=O)C[C@@H]3O[C@H]1C[C@H](N)[C@H](O)[C@H](C)O1.Cl |  |  |  |  |  |  |  |  |  |  |  |  |  | T/C (B16 [1]): 161%; T/C (P388 [2]): 151% |
| COc1cccc2c1C(=N)c1c(O)c3c(c(O)c1C2=O)C[C@@](O)(C(C)=O)C[C@@H]3O[C@H]1C[C@H](N)[C@H](O)[C@H](C)O1.Cl | 64 mg/kg | 1 revertants/nmol | 1.3 µM | 1.6 µM | 6.25 °C |  |  |  |  |  |  |  |  | Activity (Salmonella typhimurium [3]): 0 nmol; T/C (P388 [4]): 126%; T/C (P388 [5]): 130%; T/C (P388 [6]): 124%; T/C (P388 [7]): 116%; Activity (Salmonella typhimurium [8]): 0 nmol; T/C (P388 [10]): 164%; Activity (Salmonella typhimurium [12]): Non-toxic; T/C (B16 [14]): 222%; T/C (B16 [15]): 173%; T/C (P388 [16]): 170%; Activity (Salmonella typhimurium [17]): Non-toxic; T/C (P388 [18]): 126%; T/C (B16 [19]): 122%; T/C (P388 [20]): 153%; T/C (P388 [21]): 145% |
| COc1cccc2c1C(=O)c1c(O)c3c(c(O)c1C2=O)C[C@@](O)(C(=O)CO)C[C@@H]3O[C@H]1C[C@H](N)[C@H](O)[C@H](C)O1 [DOXORUBICIN] | 11 mg/kg |  | 0.7 µM | 1.5 µM | 13.4 °C | 130% | 160% | 146% | 197% | 159% | 176% | 174% | 120% | Activity (Salmonella typhimurium [24]): 108 revertants/nmol |
| COc1cccc2c1C(=O)c1c(O)c3c(c(O)c1C2=O)C[C@@](O)(C(C)=O)C[C@@H]3O[C@H]1C[C@H](N)[C@H](O)[C@H](C)O1.Cl [DAUNORUBICIN HYDROCHLORIDE] | 14 mg/kg | 100 revertants/nmol | 0.3 µM | 1 µM |  | 126% | 144% | 128% | 160% | 132% | 148% | 153% | 126% | Activity (Salmonella typhimurium [31]): 356 revertants/nmol; Activity (Salmonella typhimurium [32]): Toxic; Activity (Salmonella typhimurium [33]): 0.5 revertants/nmol |
